Data reported in ChEMBL document CHEMBL1124248, “Preparation and antischistosomal and antitumor activity of hycanthone and some of its congeners. Evidence for the mode of action of hycanthone” (1988).
Where “and” joins values, the source holds several entries; their conditions need not be identical. Equal values may be shown once.

Tests used:
Type in all cases: functional
Schistosoma mansoni [1] = experiment: Incorporation of 1.2 M *10e6 [3H]uridine in hycanthone(HC) resistant Schistosoma mansoni
In short: (§1)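 Adult HC-resistant S. mansoni were treated in vitro, and [3H]uridine incorporation by the worms was measured. Values are % of control. Concentrations are given in M × 10^6.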

Schistosoma mansoni [2] = experiment: Incorporation of 6M*10e6 [3H]uridine in hycanthone(HC) resistant Schistosoma mansoni; in short: as §1
Schistosoma mansoni [3] = experiment: Incorporation of 6M*10e6 [3H]uridine in hycanthone(HC) sensitive Schistosoma mansoni
Schistosoma mansoni [4] = experiment: Day 50% survival of worms in culture of HC sensitive Schistosoma mansoni
Mus musculus [5] = experiment: In vivo antitumor activity against p-388 lymphocytic leukemia in mice at 5 mg/kg
In short: (§2)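 Murine P388 lymphocytic leukemia model tested by the National Cancer Institute. Compound given once daily for 9 days; activity expressed as T/C.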

Mus musculus [6] = experiment: In vivo antitumor activity against p-388 lymphocytic leukemia in mice at 10 mg/kg; in short: as §2
Mus musculus [7] = experiment: In vivo antitumor activity against p-388 lymphocytic leukemia in mice at 2.5 mg/kg; in short: as §2
Schistosoma mansoni [8] = experiment: Day 50% survival of worms in culture of HC resistant Schistosoma mansoni
In short: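 Adult HC-resistant S. mansoni were exposed in vitro and kept in culture. The value is the day by which 50% of worms were dead. Cultures were ended at different times in different experiments. Concentrations are given in M × 10^6.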

Mus musculus [9] = experiment: In vivo antitumor activity against p-388 lymphocytic leukemia in mice at 20 mg/kg; in short: as §2
Schistosoma mansoni [10] = experiment: Incorporation of 1.2 M *10e6 [3H]uridine in hycanthone(HC) sensitive Schistosoma mansoni
Mus musculus [11] = experiment: In vivo antitumor activity against p-388 lymphocytic leukemia in mice at 25 mg/kg; in short: as §2
Schistosoma mansoni [12] = experiment: Incorporation of 1.1 M *10e6 [3H]uridine in hycanthone(HC) sensitive Schistosoma mansoni
Mus musculus [13] = experiment: In vivo antitumor activity against p-388 lymphocytic leukemia in mice at 3.12 mg/kg; in short: as §2
Schistosoma mansoni [14] = experiment: Incorporation of 5.5M*10e6 [3H]uridine in hycanthone(HC) sensitive Schistosoma mansoni
Mus musculus [15] = experiment: In vivo antitumor activity against p-388 lymphocytic leukemia in mice at 6.25 mg/kg; in short: as §2
Schistosoma mansoni [16] = experiment: Incorporation of 5.5 M*10e6 [3H]uridine in hycanthone(HC) resistant Schistosoma mansoni; in short: as §1
Mus musculus [17] = experiment: In vivo antitumor activity against p-388 lymphocytic leukemia in mice at 12.5 mg/kg; in short: as §2
Schistosoma mansoni [18] = experiment: Incorporation of 1.1 M *10e6 [3H]uridine in hycanthone(HC) resistant Schistosoma mansoni; in short: as §1

SMILES	Control (Schistosoma mansoni [1])	Control (Schistosoma mansoni [2])	Control (Schistosoma mansoni [3])	Effect (Schistosoma mansoni [4])	T/C (Mus musculus [5])	T/C (Mus musculus [6])	T/C (Mus musculus [7])	Effect (Schistosoma mansoni [8])	T/C (Mus musculus [9])	Control (Schistosoma mansoni [10])	T/C (Mus musculus [11])	Control (Schistosoma mansoni [12])	T/C (Mus musculus [13])	Control (Schistosoma mansoni [14])	T/C (Mus musculus [15])	Control (Schistosoma mansoni [16])	T/C (Mus musculus [17])	Control (Schistosoma mansoni [18])
CCN(CC)CCNc1ccc(COC(=O)OC)c2sc3ccccc3c(=O)c12	80%	28%	6%	7 days and 6 days	124%	124%	118%	13 days and 6 days	122%	32%	–	–	–	–	–	–	–	–
CCCCNC(=O)OCc1ccc(NCCN(CC)CC)c2c(=O)c3ccccc3sc12	–	–	–	>12 days	–	–	–	–	–	–	129%	34%	119%	31%	135%	100%	104%	100%
